MPTP block – blocks calcium-induced mitochondrial swelling | AID 602449 | isolated mouse mitochondria, Ca2+ swelling absorbance, 30 min | inhibition, % at 10 µM | 1.4% of 360,000 active;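 active means inhibition of 50% or more, scaled per plate between neutral and stimulator controls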
CHOP UPR activ – activators of apoptotic arm of unfolded protein response (CHOP); activation, % at 10 µM; 0.34% of 330,000 active; CHO-CHOP luciferase reporter, UPR activation, luminescence; percent of tunicamycin response over DMSO baseline; AID 449763;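 active means at 10 µM dose, activation of 40% or more, normalized to positive control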
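Evaluation: % reporter activation, DMSO baseline versus tunicamycin full activation; System: CHO-CHOP luciferase reporter cell line; Input: 500 cells/well; Incubation: 6 h compound treatment, 37 °C; Measured by: Steady-Glo luciferase luminescence; Dosing: one dose, 10 µM in 0.5% DMSO; Buffer or medium: F12 medium, 10% FBS; Benchmarks: positive tunicamycin 10 µg/mL, negative DMSO alone.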
NR3A LBD binder – modulators (binders) of human NR3A ligand-binding domain; NR3A LBD differential scanning fluorimetry, Tm shift; 0% = protein alone, 100% = glycine-bound protein; Tm shift relative to glycine control, % at 25 µM; 2.5% of 340,000 active; AID 1259313;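 active means melting temperature shift of at least 10% of the positive control shift, at one fixed dose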
aDG glyco act – increases alpha dystroglycan glycosylation; Pro5-aDG cells, alpha-DG glycosylation AlphaScreen (IIH6); 0% Pro5, 100% B10-LARGE cell signal; activation, % at 10 µM; 0.22% of 360,000 active;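 active means activation of at least 8% versus controls, or a plate z-score of at least 8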;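 further: Pro5 are CHO cells carrying HIG-tagged alpha-DG that lacks glycosylation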
CHOP inhibitor – blocks CHOP induction under ER stress; CHO-K1 CHOP-promoter luciferase, tunicamycin-induced, 15-18 h; 3.8% of 220,000 active; inhibition, % at 10 µM;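 active means compounds that reduced the stress-induced luciferase reporter signal by more than about 70% of percent inhibition, limit read from the data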
XBP1 UPR activ – adaptive UPR (XBP1) activation. CHO-XBP1 luciferase reporter, IRE1-XBP1 UPR activation, luminescence; percent of tunicamycin response, DMSO as zero. activation, % at 20 µM. 0.33% of 330,000 active. AID 463104;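 active means versus positive control, 20 µM dose yields 30% or more activation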
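Material: CHO-XBP1 cells stably carrying IRE1-XBP1-driven luciferase reporter / Amount: 1000 cells per well / Compound: 20 µM, 1% DMSO / Times: 6 h treatment, 37 °C / Detection: luciferase luminescence / Measure: % activation of reporter signal versus tunicamycin and DMSO controls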
Rh123 counter – Rhodamine 123 counter-screen of mitochondrial pore hits; shares compounds with MPTP block; isolated mitochondria, membrane potential, Rhodamine 123 fluorescence; inhibition, % at 10 µM; 78% of 5,000 active; in the data active means inhibition above about 22%
MPTP swell DR – dose response confirmation of mitochondrial permeability transition pore inhibitors. shares compounds with MPTP block. isolated mitochondria swelling, absorbance. IC50, µM. 58% of 780 active. AID 651561; in the data active means IC50 below about 20 µM
MPTP cs DR – active in counter-screen for permeability transition pore inhibitors; IC50, µM; 49% of 780 active; shares compounds with MPTP block; isolated mitochondria counterscreen, fluorescence read-out; in the data active means IC50 below about 80 µM
Hits are given with their value; n = inactive; x = no result given. Only some compounds are listed: those with a hit (about 5.6% of all), similar ones and a draw of the others.

SMILES	MPTP block	CHOP UPR activ	NR3A LBD binder	aDG glyco act	CHOP inhibitor	XBP1 UPR activ	Rh123 counter	others
O=C(NC(=S)Nc1ccc2[nH]c(=O)[nH]c2c1)c1ccccc1[N+](=O)[O-]	n	n	n	n	x	n	x
O=C(Nc1ccc(C(F)(F)F)cc1)C1CCN(S(=O)(=O)c2ccc(N3CCCC3=O)cc2)CC1	92	n	n	n	x	n	88
Cc1nc2ccc(NS(=O)(=O)c3ccc(Br)cc3)cc2s1	81	n	n	n	x	n	99
O=C(Nc1ccc(Oc2ncnc3cc(Cl)ccc23)nc1)Nc1cccc(C(F)(F)F)c1	90	n	98	n	n	n	25
CCOC(=O)COc1ccc(Br)cc1/C=C1\SC(N)=NC1=O	n	n	n	n	x	n	x
CCN(C(=S)Nc1ccc(Oc2ccccc2)cc1)c1ccccc1	91	n	n	n	n	n	97
CC1(C)CC(=O)C=C(c2ccc(-c3ccc4[nH]ccc4c3)cc2)C1=O	n	x	x	n	x	x	x
CC(=O)Nc1ccc2nc(NS(=O)(=O)c3ccc(C)cc3)sc2c1	n	n	n	n	n	n	x
Cc1cc(NC(=O)COc2ccccc2C(N)=O)no1	n	n	n	n	x	n	x
O=C(Nc1ccc(Cl)cc1)Nc1cnccn1	53	n	n	n	n	n	70
CC(C)n1ncc2c(C(=O)Nc3cccc(C#N)c3)cc(C3CC3)nc21	73	n	n	n	x	n	85
COCCCNc1nc2c(c(=O)n(Cc3ccc(F)cc3)c(=O)n2C)n1C	n	n	n	n	x	n	x
O=C(NCC(=O)N1CCCCCC1)c1ccc(Br)cc1	n	n	n	n	x	n	x
CC1CCN(S(=O)(=O)c2cccc3cccnc23)CC1	n	n	n	n	x	n	x
Nc1[nH]c(C(=O)c2ccccc2)c(-c2ccncc2)c1C(=O)NC1CC1	n	x	x	n	x	x	x
COc1ccc2sc(NC(C)=O)nc2c1	n	n	n	n	n	n	x
CN(c1ccccc1)S(=O)(=O)c1cccc(NC(=O)Nc2ccc(Cl)cc2C#N)c1	71	n	n	n	n	n	86
CN1C(=O)OC(C)(C)C1=O	n	n	x	n	x	n	x
O=C(NNC(=O)c1cccnc1)Nc1ccc([N+](=O)[O-])cc1	102	n	n	n	n	n	102
CC1(C)CC(=O)C(=Cc2cn(CCC#N)nc2-c2ccc(F)cc2)C(=O)C1	63	n	n	n	n	n	41
CC(=O)N1N=C(c2ccc(C(C)(C)C)cc2)OC1(C)C	69	n	n	n	n	n	n	MPTP swell DR=16;MPTP cs DR=18
CN(C)CCNS(=O)(=O)c1ccc(N2CCc3ccccc32)c([N+](=O)[O-])c1	88	n	n	n	x	n	n	MPTP swell DR=12;MPTP cs DR=49
N=c1n(Cc2ccc(Cl)cc2)c2ccccc2n1CC(O)COc1ccccc1 (stereo unspecified)	78	n	n	n	83	n	27
COc1ccc(Nc2cccccc2=O)cc1	n	n	n	n	n	n	x
CC(C)(C)c1ccc(NC(=O)COC(=O)c2ccc(NS(=O)(=O)c3ccc(F)c(F)c3)cc2)cc1	60	n	30	n	n	n	60
SMILES	MPTP block	CHOP UPR activ	NR3A LBD binder	aDG glyco act	CHOP inhibitor	XBP1 UPR activ	Rh123 counter	others
c1ccc2c(CCNc3ncnc4nc[nH]c34)cccc2c1	64	n	n	n	n	n	33
CCc1ccc(CN(C)C(=O)c2cc(COc3cccc4cnccc34)on2)cc1	99	n	n	n	x	n	103
OCCC1CCCCN1CC(O)COCc1ccc(Cl)cc1 (stereo unspecified)	n	n	n	n	x	n	x
CN(C)c1ccc(C=c2c3cc(O)ccc3n3c2cc(-c2ccccc2)[n+]3C)cc1	53	x	n	n	x	x	59
O=C(COC(=O)c1cc(S(=O)(=O)N2CCCC2)ccc1O)Nc1ccc(SC(F)F)cc1	92	n	13	n	x	n	96
Cc1[nH][nH]c(=O)c1C(c1ccc(Cl)cc1)c1c(C)[nH][nH]c1=O	n	n	n	n	x	n	x
ClC(Cl)c1nnc(-c2ccccc2)c(-c2c[nH]c3ccccc23)n1	52.2	n	n	n	80.2	n	46.7
O=[N+]([O-])c1cccc(-c2nc(-c3cccs3)c(-c3cccs3)[nH]2)c1	103.8	n	n	n	n	n	53.1
COc1ccc(Cl)cc1CN1C(=O)C(Cc2ccccc2)ON=C1C (stereo unspecified)	n	x	x	n	x	x	x
O=C(NCc1cccs1)C1CCC(CNS(=O)(=O)c2ccc(Br)s2)CC1 (stereo unspecified)	n	n	n	n	n	n	x
Fc1cccc(Nc2nc(-c3ccncc3)nc3ccccc23)c1	85	n	n	n	n	n	85
COc1ccccc1N(C)S(=O)(=O)c1ccc(C(=O)OCC(=O)NCc2ccco2)cc1	51	n	n	n	n	n	n	MPTP swell DR=n;MPTP cs DR=n
COc1cc(C)ccc1S(=O)(=O)NC(=O)C1(C)CCN1C(=O)c1ccc(C(F)(F)F)nc1C (stereo unspecified)	n	x	x	n	x	x	x
O=C(Nc1ccccc1F)Nc1ccc([N+](=O)[O-])cc1Cl	89.5	n	n	n	n	n	92.2
COc1ccc(CNCC(O)(c2ccc(F)cc2)c2ccc(F)cc2)cc1	73	n	n	n	n	n	n	MPTP swell DR=6.6;MPTP cs DR=20
COC(=O)[C@]12CCCCC=C1N(CCC1=CCCCC1)C(=O)[C@H](CC(=O)NCC13CC4CC(CC(C4)C1)C3)C2	n	x	x	n	x	x	x
CCSc1nnc(NC(=O)c2cccc(S(=O)(=O)N(C)c3ccc(C)cc3)c2)s1	72	n	n	n	n	n	73
CN(c1ccccc1)S(=O)(=O)c1cccc(NC(=O)CCNC(=O)c2ccc([N+](=O)[O-])cc2)c1	n	n	n	n	x	n	x
O=C(Nc1ccccc1OC(F)F)c1ccc(S(=O)(=O)N2CCOCC2)cc1	n	n	n	n	x	n	x
Cc1ccc([N+](=O)[O-])cc1N=Nc1c(-c2ccc([N+](=O)[O-])cc2)[nH]n(C(N)=S)c1=O	99	x	30	n	78	x	69
CC(=O)NNc1ccc(C(F)(F)F)cc1[N+](=O)[O-]	n	n	n	n	n	n	x
CCN(CC)CCCN=Cc1c(O)n(Cc2ccccc2)c(=O)c2ccccc12	79	n	n	n	n	n	n	MPTP swell DR=12;MPTP cs DR=n

High-throughput results deposited in PubChem by several laboratories.
